SMILES strings stand for the structures.

One assay has as its target T1, Carboxypeptidase B2 (Homo sapiens, UniProt Q96IY4).
T1 sequence (Q96IY4 whole entry): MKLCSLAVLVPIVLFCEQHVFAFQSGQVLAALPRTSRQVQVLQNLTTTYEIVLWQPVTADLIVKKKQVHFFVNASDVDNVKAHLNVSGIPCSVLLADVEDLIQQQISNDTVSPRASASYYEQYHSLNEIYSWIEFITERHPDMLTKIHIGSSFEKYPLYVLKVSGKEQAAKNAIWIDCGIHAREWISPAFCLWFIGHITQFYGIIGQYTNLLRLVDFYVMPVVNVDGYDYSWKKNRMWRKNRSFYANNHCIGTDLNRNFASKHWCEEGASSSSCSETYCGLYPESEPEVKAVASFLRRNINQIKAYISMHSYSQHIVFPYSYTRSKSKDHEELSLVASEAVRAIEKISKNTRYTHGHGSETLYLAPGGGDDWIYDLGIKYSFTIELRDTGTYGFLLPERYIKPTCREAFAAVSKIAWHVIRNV
Nature of the assay: Inhibition of TAFIalpha in human plasma incubated for 15 mins by chromogenic assay. It counts as cell-free. In a few lines: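 Plasma TAFI activity kit: TAFIa (2.5 μg/mL) preincubated with compound (from 2.5 mM DMSO stock) in 20 mM HEPES, 150 mM NaCl, pH 7.4, 15 min at room temperature; reaction started with developer (1:2 prediluted) and followed at 420 nm for 15 min. IC50 from serial dilutions in duplicate; mean (SEM) of n = 2 within one experiment.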

Assay [1] deals with Glucagon-like peptide 1 receptor (Homo sapiens, UniProt P43220). Nature of the assay: Agonist activity at human GLP-1 receptor expressed in HEK293 cells assessed as induction of cAMP accumulation incubated for 30 mins by HTRF assay. It counts as functional, cell-based. The essentials: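 HEK-293 cells stably expressing human receptor, grown in DMEM/10% FBS, frozen, thawed and washed in HBSS/20 mM HEPES/0.1% HSA; resuspended with 2 mM IBMX. 5000 cells/well incubated with peptide 30 min at room temperature; cAMP by HTRF kit, 1 h with reagents in lysis buffer, 665/620 nm fluorescence ratio.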

In another assay the target is Glucagon receptor (Homo sapiens, UniProt P47871). Nature of the assay: Agonist activity at human glucagon receptor expressed in HEK293 cells assessed as induction of cAMP accumulation incubated for 30 mins by HTRF assay. It counts as functional, cell-based. In general terms: cAMP levels reflect the balance of adenylyl cyclase and phosphodiesterase activity.
Sequence of Glucagon receptor (P47871 whole entry): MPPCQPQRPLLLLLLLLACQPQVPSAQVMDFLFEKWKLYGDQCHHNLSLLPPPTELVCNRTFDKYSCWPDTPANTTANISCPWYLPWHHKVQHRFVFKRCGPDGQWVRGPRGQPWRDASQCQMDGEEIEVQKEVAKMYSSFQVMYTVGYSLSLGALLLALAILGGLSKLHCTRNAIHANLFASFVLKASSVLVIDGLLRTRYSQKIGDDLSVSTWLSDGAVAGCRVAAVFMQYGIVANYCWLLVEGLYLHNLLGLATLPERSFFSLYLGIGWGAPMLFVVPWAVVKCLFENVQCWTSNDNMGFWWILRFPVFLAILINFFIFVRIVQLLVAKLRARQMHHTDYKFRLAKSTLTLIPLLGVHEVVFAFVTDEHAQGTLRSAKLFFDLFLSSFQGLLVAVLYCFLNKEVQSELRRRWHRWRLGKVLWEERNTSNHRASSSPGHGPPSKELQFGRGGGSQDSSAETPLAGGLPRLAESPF

Sequence of Glucagon-like peptide 1 receptor (P43220 whole entry): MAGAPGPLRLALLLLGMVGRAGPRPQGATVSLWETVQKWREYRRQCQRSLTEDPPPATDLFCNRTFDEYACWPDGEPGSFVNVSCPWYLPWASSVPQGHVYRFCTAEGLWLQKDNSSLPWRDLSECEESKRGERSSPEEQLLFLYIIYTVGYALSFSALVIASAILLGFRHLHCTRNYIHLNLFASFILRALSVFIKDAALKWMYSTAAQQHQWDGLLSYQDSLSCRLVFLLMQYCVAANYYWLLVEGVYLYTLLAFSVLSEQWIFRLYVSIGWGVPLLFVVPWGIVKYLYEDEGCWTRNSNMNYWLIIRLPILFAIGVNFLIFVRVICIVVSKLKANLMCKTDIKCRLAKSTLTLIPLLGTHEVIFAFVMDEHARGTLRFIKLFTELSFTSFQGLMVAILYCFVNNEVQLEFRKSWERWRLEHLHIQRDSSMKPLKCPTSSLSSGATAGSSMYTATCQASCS

The term IC50 denotes the concentration that inhibits the measured activity by half. Regarding `CC(C)[C@@H]1NC(=O)[C@H](NC(=O)N[C@@H](CCCCN)C(=O)O)CCCCNC(=O)c2csc1n2`, half-maximal inhibition against Carboxypeptidase B2 (IC50) required 10 nM.
`CC(C)[C@@H]1NC(=O)[C@H](NC(=O)N[C@@H](CCCCN)C(=O)O)CCCCNC(=O)c2coc1n2` had a concentration for half-maximal inhibition (IC50) on Carboxypeptidase B2 of 42 nM.
Still for that read-out and setting: next, `CC(C)[C@@H]1NC(=O)[C@H](NC(=O)N[C@@H](CCCCN)C(=O)O)Cc2ccc(cc2)NC(=O)c2coc1n2`: 52 nM.
The term EC50 denotes the midpoint of the concentration-response curve. Regarding `CC[C@H](C)[C@H](NC(=O)[C@H](Cc1ccccc1)NC(=O)[C@H](CC(=O)O)NC(=O)[C@@H]1CCC(=O)NCCCC[C@H](NC(=O)[C@H](CC(=O)O)NC(=O)[C@H](CCSC)NC(=O)[C@H](CCC(N)=O)NC(=O)[C@H](CCCCN)NC(=O)[C@H](CO)NC(=O)[C@H](CC(C)C)NC(=O)[C@H](CC(=O)O)NC(=O)[C@H](CO)NC(=O)[C@@H](NC(=O)[C@H](Cc2ccccc2)NC(=O)[C@@H](NC(=O)CNC(=O)[C@H](CCC(N)=O)NC(=O)[C@@H](CO)NC(=O)[C@@H](N)Cc2cnc[nH]2)[C@@H](C)O)[C@@H](C)O)C(=O)N[C@@H](CCCNC(=N)N)C(=O)N[C@@H](CCCNC(=N)N)C(=O)N[C@@H](C)C(=O)N1)C(=O)N[C@@H](CCC(=O)O)C(=O)N[C@@H](Cc1c[nH]c2ccccc12)C(=O)N[C@@H](CC(C)C)C(=O)N[C@@H](CCCCN)C(=O)N[C@@H](CC(N)=O)C(=O)NCC(=O)NCC(=O)N1CCC[C@H]1C(=O)N[C@@H](CO)C(=O)N[C@@H](CO)C(=O)NCC(=O)N[C@@H](C)C(=O)N1CCC[C@H]1C(=O)N1CCC[C@H]1C(=O)N1CCC[C@H]1C(=O)N[C@@H](CO)C(N)=O`, the EC50 stood at 0.0064 nM in assay [1] and 0.0078 nM at Glucagon receptor.
On the same counts, the results for `CC[C@H](C)[C@@H]1NC(=O)[C@H](Cc2ccccc2)NC(=O)[C@@H](NC(=O)[C@H](CCC(N)=O)NC(=O)[C@H](C)NC(=O)[C@H](CCCNC(=N)N)NC(=O)[C@H](CCCNC(=N)N)NC(=O)[C@H](CO)NC(=O)[C@H](CC(=O)O)NC(=O)[C@H](CCSC)NC(=O)[C@H](CCC(N)=O)NC(=O)[C@H](CCCCN)NC(=O)[C@H](CO)NC(=O)[C@H](CC(C)C)NC(=O)[C@H](CC(=O)O)NC(=O)[C@H](CO)NC(=O)[C@@H](NC(=O)[C@H](Cc2ccccc2)NC(=O)[C@@H](NC(=O)CNC(=O)[C@H](CCC(N)=O)NC(=O)[C@H](CO)NC(=O)[C@@H](N)Cc2cnc[nH]2)[C@@H](C)O)[C@@H](C)O)CSCc2cc3cc(c2)CSC[C@@H](C(=O)N2CCC[C@H]2C(=O)N2CCC[C@H]2C(=O)N2CCC[C@H]2C(=O)N[C@@H](CO)C(N)=O)NC(=O)CNC(=O)[C@H](CO)NC(=O)[C@@H](CO)NC(=O)[C@@H]2CCCN2C(=O)CNC(=O)CNC(=O)[C@H](CSC3)NC(=O)[C@H](CCCCN)NC(=O)[C@H](CC(C)C)NC(=O)[C@H](Cc2c[nH]c3ccccc23)NC(=O)[C@H](CCC(=O)O)NC1=O` are 0.194 nM and 0.578 nM.

(Values after ChEMBL document CHEMBL4665843, “Automated Design of Macrocycles for Therapeutic Applications: From Small Molecules to Peptides and Proteins” (J Med Chem, 2020).)
